Screens (PubChem BioAssay)
Rows were chosen to be rich in hits. Some 2.9% of all compounds tested hit in one or more screens of this group.
MC4R ag barr: activates human MC4R beta-arrestin recruitment. P32245. U2OS MC4R beta-arrestin complementation, luminescence; percent of melanotan II response, DMSO zero. activation, % at 8.9 µM. actives 0.98% (n = 360,000). AID 540308;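 active means activation above a per-plate cutoff, the mean activation of sample wells on that plate plus 3 SD, cut at about 8% in these data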
Calb FLC: affects C. albicans growth with fluconazole | AID 1979 | C. albicans CaCi-2 + fluconazole, Alamar Blue growth, 48 h | actives 0.57% (n = 300,000) | growth inhibition, % (concentration not given with the values);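 active means growth inhibition above about 58% in most replicates, limit read from the data, passing the limit was not always enough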;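 further: all wells also contain fluconazole at 8 µg/ml as a sub-toxic cotreatment; 0% = median of DMSO wells and 100% = median of geldanamycin control wells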
TAG inh: triacylglycerol accumulation inhibition; H9c2 cells, Nile Red lipid (TAG) fluorescence; cells loaded with 200 µM oleic acid; inhibition, % at 12.5 µM; actives 0.66% (n = 230,000); AID 651582;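 active means pattern-corrected inhibition of lipid staining of at least 50% with the nuclear-stain viability signal not falling by more than 50%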;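 further: 0% = DMSO wells and 100% = triacsin C control wells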
MC4R antag cAMP: human MC4R antagonism in cAMP assay | MC4R-expressing cells, MTII-stimulated cAMP, LANCE TR-FRET | inhibition, % at 6.5 µM | actives 0.48% (n = 360,000) | AID 540295;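 active means inhibition above its plate's cutoff, the mean of tested wells on that plate plus 3 SD, cut at about 29% in these data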;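 further: 0% = Melanotan II alone and 100% = Melanotan II plus saturating MCL0020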
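Assay system: U2OS cells stably expressing human melanocortin 4 receptor (MC4R) / Dosing: 6.5 µM / Timing: compound 30 min, challenge 1 h, detection 1 h / Measured by: Eu-cAMP/anti-cAMP TR-FRET, emission 671 nm / Replicates: singlicate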
Efflux pump mplx: inhibitors of Candida antifungal efflux pumps expressed in yeast; inhibition, % at 10 µM; S. cerevisiae Candida pump triplex, Nile Red efflux; actives 0.44% (n = 330,000); AID 485275;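 active means plate passing quality check with inhibition over a set limit, or well fluorescence over plate mean plus 4 SD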;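 further: Nile Red retained in pooled yeast measured as flow cytometry median fluorescence; 0% = buffer negative control and 100% = Enniatin B positive control; higher means more Nile Red kept so more efflux inhibition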
GalR3 antagonist: human GalR3 antagonism | inhibition, % at 3 µM | O60755 | HEK293 GalR3-CNG cAMP membrane potential fluorescence; galR3 body fused to GalR1 C-terminus | actives 0.44% (n = 360,000);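 active means inhibition above the screen-wide average plus 3 SD, cut at about 13% in these data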;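 further: forskolin and galanin both at EC90 stimulate the cells; cAMP rise reported by CNG channel membrane potential dye signal; 0% = forskolin plus galanin with DMSO and 100% = forskolin alone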
MC4R barr ag: human MC4R beta-arrestin agonism confirmation; AID 602192; activation, % at 8.9 µM; shares compounds with MC4R ag barr; U2OS MC4R beta-arrestin recruitment, luminescence; scaled DMSO 0%, Melanotan II 100%; actives 31% (n = 2,400);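 active means mean activation across replicates above the hit cutoff set in the earlier primary screen, cut at about 8% in these data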
MOR DOR agonist: activates mu-delta opioid heterodimer, MC4R agonist counter-screen | shares compounds with MC4R ag barr | U2OS PathHunter beta-arrestin, beta-gal luminescence; percent of deltorphin B response, DMSO zero | activation, % at 9.2 µM | actives 5.8% (n = 2,400) | AID 602194;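 active means mean activation across replicates exceeds the hit threshold derived in the earlier primary screen, cut at about 18% in these data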;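 further: 100% = deltorphin B at 0.9 µM final and 0% = DMSO alone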
Starred values were filed as active, the others as inactive; ? = inconclusive; . = no result shown.

SMILES | MC4R ag barr | Calb FLC | TAG inh | MC4R antag cAMP | Efflux pump mplx | GalR3 antagonist | MC4R barr ag | MOR DOR agonist
COc1ccc(NC(=O)c2cc(-c3ccc(C)cc3O)n[nH]2)c(OC)c1 | 10* | 32 | . | 15 | 0 | -11 | -2 | 4
CCn1c2ccccc2c2cc(CNCc3ccc(OC)cc3OC)ccc21 | 41* | ? | -3 | 2 | 0 | -14 | 52* | 21*
CN1CCN(CCCNC(=O)c2ccc(/C=C3/Sc4ccccc4N(Cc4cccc(Cl)c4)C3=O)cc2)CC1 | 10* | 20 | 11 | 10 | . | 1 | 16* | 1
Cc1ccc(S(=O)(=O)N2CCCN(S(=O)(=O)c3ccc(C(F)(F)F)cc3)CC2)cc1 | 28* | 0 | . | -12 | 0 | -7 | 14* | 30*
COc1cc(-c2nnc3sc(Cc4ccc(Cl)cc4)nn23)cc(OC)c1OC | 14* | 2 | 9 | -66 | 0 | 7 | 11* | 3
c1ccc(Cc2nnc(-c3ccccc3)o2)cc1 | 15* | -9 | 12 | 4 | 0 | -9 | 25* | 19*
Cc1ccc(NC(=O)NNC(=O)c2cc3ccccc3cc2O)cc1 | 13* | ? | . | 2 | 0 | -1 | 15* | 6
CCC(C)Sc1ccc(-c2nc3ccc(C)cn3c2NCc2ccccc2)cc1 (stereo not given) | 12* | . | 14 | 10 | 0 | -8 | 5 | 8
COc1ccccc1C1CC(c2ccccc2)=NN1S(=O)(=O)c1ccccc1 (stereo not given) | 0 | 12 | 0 | 7 | 0 | -8 | . | .
CCOC(=O)c1sc2nc(CSc3ccccc3Cl)[nH]c(=O)c2c1C | 10* | 3 | 7 | -6 | -1 | -5 | 3 | 2
COc1ccc(/C=N\NC(=O)c2c(C)nc3ccc(Br)cn23)cc1 | -1 | 1 | . | -28 | 0 | -4 | . | .
CCOC(=O)C(=CNc1cc(C)nn1-c1ccc(C)cc1)C(=O)OCC | 3 | 4 | -2 | -6 | 0 | -9 | . | .
Cc1ccccc1C(=O)N[C@@H](Cc1cccnc1)C(=O)N1CCC[C@H]1C(=O)NCCc1ccccc1Cl | . | . | . | . | . | -7 | . | .
C/C(=N\N=C1\NC(=O)C(CC(=O)Nc2ccc(C)c(Cl)c2)S1)C(C)(C)C (stereo not given) | 16* | ? | 9 | 15 | 0 | -7 | 5 | 5
COc1cccc(-c2cc(NC=O)c3ncc(-c4ccc(F)c(Cl)c4)n3c2)c1 | 16* | . | 3 | 8 | . | -2 | 10* | 6
Cc1cc(Br)cc(Cl)c1OCC(=O)NC(=O)NCc1ccccc1 | 12* | -3 | . | 2 | 0 | -3 | 2 | 6
O=C(Nc1cc(Cl)ccn1)C1(c2ccccc2)CC1(Cl)Cl (stereo not given) | 11* | 3 | 13 | 10 | 0 | -7 | 4 | 9
COc1ccc(NC(=O)c2ccc(F)c(F)c2)c2ccccc12 | 21* | -35 | . | 5 | 0 | -7 | -1 | 2
CC(CN1CCOCC1)OC(=O)c1ccccc1Br (stereo not given) | -3 | -3 | -5 | -2 | 0 | 4 | . | .
CC(C)C[C@H]1CN([C@@H](Cc2ccccc2)CN2CCC[C@H]2CN2C(=O)C(=O)NC[C@@H]2Cc2ccc(O)cc2)C(=O)C(=O)N1CC1CCCCCC1 | . | . | . | . | . | -8 | . | .
CCOc1ncccc1C(=O)Nc1cccc(-c2nc3cccnc3s2)c1 | 17* | -6 | 3 | -6 | 0 | -11 | 8 | 3
CCN(CC)CCn1c(=S)[nH]c2cc(C(=O)NCCc3ccc(OC)c(OC)c3)ccc2c1=O | -2 | . | 4 | 7 | . | 4 | . | .
COc1cc(-c2nnc(COc3ccc(Cl)cc3C)o2)cc(OC)c1OC | 28* | -3 | 2 | 1 | 0 | -4 | 6 | 6
COc1ccc2cc(C(=O)NCc3ccco3)c(=Nc3ccc(C(=O)O)cc3)oc2c1 | -3 | -2 | 0 | 9 | 0 | -8 | . | .
O=C(NCC1OCCc2ccccc21)c1cc(COc2ccc(F)cc2Cl)on1 (stereo not given) | 15* | -6 | -7 | -1 | 0 | -4 | 6 | 7
SMILES | MC4R ag barr | Calb FLC | TAG inh | MC4R antag cAMP | Efflux pump mplx | GalR3 antagonist | MC4R barr ag | MOR DOR agonist
COc1cc(CN2C(=O)C(CCc3ccccc3)ON=C2c2cnccn2)cc(OC)c1 (stereo not given) | 0 | . | 6 | 16 | . | -2 | . | .
Cc1ccc(NC(=O)/C(C#N)=C/c2ccc(Sc3nc(C)cc(C)n3)o2)cc1 | 23* | -7 | . | 18 | 0 | 0 | 6 | 22*
COC(=O)[C@@]12C[C@@H](CC(=O)NCCCN3CCCC3=O)C(=O)N(CCc3ccc(OC)c(OC)c3)C1=CCC(C)(C)C2 | . | . | . | . | . | 1 | . | .
Cc1ccc(NC(=O)CSc2nc(N)c3c4c(sc3n2)CSC(C)(C)C4)cc1 | 6 | 8 | . | 21 | 0 | 12 | . | .
CN(Cc1ccc(Cl)cc1)C(c1cc2ccccc2o1)c1nnnn1C(C)(C)C (stereo not given) | . | . | . | . | . | -6 | . | .
CSc1ccccc1C(=O)Nc1cc(C)cc(C)c1 | 0 | -3 | -7 | 2 | 0 | -3 | . | .
CCN1C(=O)/C(=C2/Sc3ccc(OC)cc3N2C)SC1=Nc1cccc(O)c1 | 14* | 11 | . | 14 | 0 | -9 | 17* | 12
CCCCNC(=S)N(C)/N=C/c1ccc(OCC(=O)Nc2c(C)cc(C)cc2C)c(OC)c1 | 14* | -2 | . | 12 | 0 | -3 | 11* | 8
CN1CCN(c2ccc(CNC(=O)C3(C)Cc4c(-c5ccccc5)ccnc4O3)cc2)CC1 (stereo not given) | -1 | . | 3 | -6 | . | -10 | . | .
N#Cc1cccc(-c2csc(C(O)(c3ccccc3)C(F)(F)F)n2)c1 (stereo not given) | 2 | . | -11 | -5 | . | -9 | . | .
COc1ccc2c(c1)c1nc3ccccc3nc1n2Cc1ccc(OC)c(OC)c1 | 11* | 5 | . | 7 | 0 | -1 | 1 | 3
COCCNc1nnc(SC(C)C(=O)Nc2ccc(-c3nc4ccc(C)cc4s3)cc2)s1 (stereo not given) | 15* | 50 | . | 12 | 0 | -3 | 7 | 5
CC(C)CC(=O)OC1C(N2CCOCC2)c2c(ccc(/C=C/C(=O)N3CCOCC3)c2O)OC1(C)C (stereo not given) | 12* | -5 | . | 1 | -3 | -5 | 5 | 3
C/C(=N/NC(=O)Nc1ccccc1)c1ccc(C)cc1 | 11* | -8 | . | 2 | 0 | -4 | -1 | 3
COc1ccc(/C(C)=N/NC(=O)c2nnn(-c3nonc3N)c2CN(C)c2ccccc2)cc1 | 13* | . | . | -8 | 0 | -9 | 3 | 8
Cc1cc(C(=O)COC(=O)CNC(=O)c2ccc(Cl)c(Cl)c2)c(C)n1Cc1ccco1 | 12* | ? | . | 6 | 0 | -5 | -3 | 3
